FLuc stim CS = affects firefly luciferase, flagging false hits in luciferase stimulation screens; ATPlite luciferase biochemical, luminescence, 10 min; 0 = ATP-free wells, 1 = DMSO control; 200,000 tested, under 10 active; P08659; AID 1027; activation factor at 10 µM;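 active means luciferase activation factor, scaled between plate controls, of at least 2 with compound at 10 µM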
Target sequence (P08659 whole entry, looked up): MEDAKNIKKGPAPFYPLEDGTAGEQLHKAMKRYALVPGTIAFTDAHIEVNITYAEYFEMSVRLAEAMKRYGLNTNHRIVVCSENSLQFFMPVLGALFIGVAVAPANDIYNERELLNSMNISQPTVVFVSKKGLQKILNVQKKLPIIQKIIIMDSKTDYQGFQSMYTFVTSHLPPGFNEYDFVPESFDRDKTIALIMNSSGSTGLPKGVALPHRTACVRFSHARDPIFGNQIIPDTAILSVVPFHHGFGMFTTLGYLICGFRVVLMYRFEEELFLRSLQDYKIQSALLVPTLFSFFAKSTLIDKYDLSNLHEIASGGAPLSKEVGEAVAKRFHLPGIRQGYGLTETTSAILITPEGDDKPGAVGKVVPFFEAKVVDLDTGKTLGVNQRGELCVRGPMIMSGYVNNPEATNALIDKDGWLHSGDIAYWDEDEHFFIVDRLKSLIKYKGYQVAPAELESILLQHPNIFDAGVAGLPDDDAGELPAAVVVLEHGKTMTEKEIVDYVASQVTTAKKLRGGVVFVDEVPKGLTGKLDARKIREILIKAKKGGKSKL
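Assay system: Luciferase/luciferin detection reagent, cell-free biochemical luciferase assay / Also added: ATP substrate / Schedule: 10 min at ambient temperature / Measured by: luminescence measurement of luciferase light output / Benchmarks: low control with PBS replacing ATP, high control enzyme plus ATP without compound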
PPC-1+TRAIL kill = compounds killing PPC-1 cancer cells with TRAIL present (potentiator screen, no TRAIL-free arm) | AID 1443 | 0.41% of 220,000 active | PPC-1 cells + TRAIL, ATPLite viability luminescence | cell killing (% activity), % at 4 µM or 5 µM;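 active means cell killing above 50% in the first pass at 4 µM, then a duplicate retest at 5 µM averaging 50% or more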;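 further: plate controls were cells with TRAIL plus DMSO for no effect and medium-only wells lacking cells for full effect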
STAT3 inh = STAT3 signaling inhibition; U3A cells, IL-6 STAT3-luciferase reporter, luminescence; host cell line lacks STAT1; inhibition, % at 5.5 µM; 0.89% of 190,000 active; AID 862;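 active means inhibition above the mean inhibition across all screened compounds plus 3 SD, cut at about 44% in these data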;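 further: 0% = DMSO only wells and 100% = 100 µM nifuroxazide control wells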
FLuc inhib CS = counter-screen for luciferase assay inhibitors: firefly luciferase inhibition | ATPLite firefly luciferase biochemical luminescence, 10 min | 1.5% of 200,000 active | inhibition, % at 10 µM | P08659 | AID 1006;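 active means inhibition above about 50% when tested at 10 µM, limit read from the data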
HSP90 inh = inhibitors of HSP90 luciferase refolding in rabbit reticulocyte lysate | luciferase refolding luminescence, 3 h | inhibition, % at 5.6 µM | 0.91% of 290,000 active | AID 1789;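 active means inhibition above the screen-wide mean plus 3 SD, computed separately per campaign, cut at about 16% in these data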;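 further: 0% = DMSO wells and 100% = 60 µM geldanamycin wells; inhibitors lower the luminescence because luciferase stays unfolded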
TRAIL sens C8 = caspase-8 TRAIL sensitization; 1% of 360,000 active; NB7+C8 cells + TRAIL, ATPlite viability luminescence; inhibition (viability loss, TRAIL sensitization), % at 10 µM;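 active means compounds causing at least 50% loss of cell viability in the single-dose screen, relative to plate controls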
* hit, by the source's call. Shown are actives, neighbours in structure and some others; about 2.2% of the full set was active somewhere.

How did Cc1ccc2oc(=O)n(CC(=O)OCCC(C)C)c2c1 do in these assays?
PPC-1+TRAIL kill: 10.3; HSP90 inh: -6.3; TRAIL sens C8: -1.5

How did Cc1ccc(C(=O)Nc2ccc(Cl)cc2C)c(Cl)c1 do in these assays?
FLuc stim CS: 0.2; PPC-1+TRAIL kill: 43.5; STAT3 inh: 37.2; FLuc inhib CS: 75.7*; HSP90 inh: 1.9; TRAIL sens C8: 55.3*

Results for COC(=O)CCn1nnc(-c2ccc(C(C)C)cc2)n1 ?
FLuc stim CS: 0.8; PPC-1+TRAIL kill: 19.1; STAT3 inh: 84.3*; FLuc inhib CS: 22.9; HSP90 inh: -1.1; TRAIL sens C8: 8.5

What do the screens show for `Clc1nnc(N/N=C/c2ccccc2)c2ccccc12`?
FLuc stim CS: 0.3; PPC-1+TRAIL kill: 40.7; STAT3 inh: -60.4; FLuc inhib CS: 68.9*; HSP90 inh: -0.5; TRAIL sens C8: 43.4

Results for CC(C)C(=O)Nc1cccc(NC(=O)c2cc3ccccc3o2)c1 ?
FLuc stim CS: 0.7; PPC-1+TRAIL kill: 12.8; STAT3 inh: 9.8; FLuc inhib CS: 29.8; HSP90 inh: -0.5; TRAIL sens C8: 14.4

How did Cc1noc(C)c1CCC(=O)N1CCCC(N2CCN(c3ccc(F)cc3)CC2)C1 (configuration not stated) do in these assays?
HSP90 inh: 5.5; TRAIL sens C8: -11.1

Results for CN1C(C)(C)CC(=NO)CC1(C)C ?
TRAIL sens C8: 1.7

How did COC(=O)c1ccc(CNC(=O)COC(=O)/C=C/c2cc(OC)c(OC)c(OC)c2)cc1 do in these assays?
TRAIL sens C8: -22.6

Results for O=C(NCCN1CCOCC1)c1cc(Cl)ccc1Cl ?
HSP90 inh: 8.0; TRAIL sens C8: 5.2

What do the screens show for `CCOC(=O)c1cn(-c2ccc(F)c(F)c2F)c2c(F)c(F)c(F)cc2c1=O`?
FLuc stim CS: 1.1; PPC-1+TRAIL kill: -2.0; STAT3 inh: 0.2; FLuc inhib CS: -9.6; HSP90 inh: -9.3; TRAIL sens C8: 64.2*

How did CCCCn1c(N)c(N(CC(C)C)C(=O)C2CCN(S(=O)(=O)c3ccc(OCC)cc3)CC2)c(=O)[nH]c1=O do in these assays?
TRAIL sens C8: 22.2

How did CCCSc1nnc2n(Cc3ccccc3)c(=O)c3c4c(sc3n12)CCC4 do in these assays?
FLuc stim CS: 1.1; PPC-1+TRAIL kill: 8.1; FLuc inhib CS: -7.1

Results for O=C(c1ccccc1)N1CCSc2sccc2C1=O ?
FLuc stim CS: 1; PPC-1+TRAIL kill: 16.6; STAT3 inh: 50.3*; FLuc inhib CS: -2.3; HSP90 inh: 8.5; TRAIL sens C8: 7.6

What do the screens show for `Cc1ccccc1OCC(O)CNC1CCC(NCC(O)COc2ccccc2C)CC1` (configuration not stated)?
HSP90 inh: 4.4; TRAIL sens C8: 92.8*

How did COC(=O)c1sc(NC(=S)NC(=O)c2ccccc2C)nc1C do in these assays?
FLuc stim CS: 0.5; PPC-1+TRAIL kill: 2.0; STAT3 inh: 6.9; FLuc inhib CS: 45.2; HSP90 inh: -0.5; TRAIL sens C8: 51.0*

How did O=C1/C(=C/c2cccnc2)CCC/C1=C\c1cccnc1 do in these assays?
FLuc stim CS: 1; PPC-1+TRAIL kill: 81.7*; STAT3 inh: -0.8; FLuc inhib CS: 3.3; HSP90 inh: -2.7

What do the screens show for `COc1ccc(C(=O)Nc2nc3ccccc3[nH]2)cc1OC`?
FLuc stim CS: 0.7; PPC-1+TRAIL kill: 20.0; STAT3 inh: 20.4; FLuc inhib CS: 29.2; HSP90 inh: 6.5; TRAIL sens C8: 6.5

Results for Oc1cccc(/C=N/Nc2cccc3cccnc23)c1 ?
FLuc stim CS: 0.2; PPC-1+TRAIL kill: 33.0; STAT3 inh: 15.2; FLuc inhib CS: 80.9*; HSP90 inh: -1.7; TRAIL sens C8: 54.2*

How did N#Cc1ccccc1S(=O)(=O)N1CCN(CC(O)CN2CCOCC2)CC1 (configuration not stated) do in these assays?
TRAIL sens C8: 1.1

How did Cn1c(N)c(C(=O)CCl)c(=O)n(Cc2ccccc2)c1=O do in these assays?
FLuc stim CS: 1.1; PPC-1+TRAIL kill: 9.2; STAT3 inh: -9.7; FLuc inhib CS: -6.4; HSP90 inh: -1.2; TRAIL sens C8: 90.0*

How did O=C(Nc1ccccc1C(=O)N/N=C/c1ccco1)c1ccc(F)cc1 do in these assays?
FLuc stim CS: 0.2; PPC-1+TRAIL kill: 20.7; STAT3 inh: 2.6; FLuc inhib CS: 80.1*; HSP90 inh: 4.4; TRAIL sens C8: 18.0

How did CN=c1scc(C)n1/N=C/c1cc(Br)c(O)c(Br)c1 do in these assays?
FLuc stim CS: 0.7; PPC-1+TRAIL kill: 10.1; STAT3 inh: 18.4; FLuc inhib CS: 32.0; HSP90 inh: 1.8; TRAIL sens C8: 4.4

How did Cc1ccc(Nc2nc(CSc3nnc(-c4ccccc4C)n3C)cs2)cc1 do in these assays?
FLuc stim CS: 0.4; PPC-1+TRAIL kill: 22.9; STAT3 inh: -5.0; FLuc inhib CS: 64.2*; HSP90 inh: -3.5; TRAIL sens C8: 37.9

What do the screens show for `CCOc1ccc2nc(NC(=O)CSc3nnc(-c4ccncc4)n3CC3CCCO3)sc2c1` (configuration not stated)?
FLuc stim CS: 0.3; PPC-1+TRAIL kill: 33.5; FLuc inhib CS: 67.6*; TRAIL sens C8: 45.5

What do the screens show for `COc1ccc2nc(NC(=O)c3cc(C)oc3C)sc2c1`?
FLuc stim CS: 0.5; PPC-1+TRAIL kill: 29.1; STAT3 inh: 22.7; FLuc inhib CS: 49.2; HSP90 inh: 2.4; TRAIL sens C8: 39.7

What do the screens show for `COc1cc(OC)c(/C=N/NC(=O)c2ccncc2)c(OC)c1`?
HSP90 inh: 4.9; TRAIL sens C8: -6.3

Results for CN1C(=O)[C@H]2[C@@H](c3ccc(C(F)(F)F)cc3)N[C@]3(CCCN(Cc4ccc(Cl)cc4)C3=O)[C@H]2C1=O ?
TRAIL sens C8: -2.8

What do the screens show for `C=CCn1c(O)c2ccc(C(=O)N=NC(=O)COc3ccc(OC)cc3)cc2c1O`?
HSP90 inh: -0.5; TRAIL sens C8: -3.7

Results for CN(C)S(=O)(=O)c1cc(NC(=O)CN2CCN(c3ccccc3F)CC2)ccc1Cl ?
FLuc stim CS: 1; PPC-1+TRAIL kill: 13.9; STAT3 inh: 8.2; FLuc inhib CS: 0.0; HSP90 inh: -0.3; TRAIL sens C8: -11.9

Results for N#C/C(=C/c1ccco1)c1nc2ccccc2s1 ?
FLuc stim CS: 0.3; PPC-1+TRAIL kill: 24.9; STAT3 inh: 6.4; FLuc inhib CS: 70.2*; HSP90 inh: 2.3; TRAIL sens C8: 41.8

What do the screens show for `CCCCCC(O)CCCC(=O)O` (configuration not stated)?
TRAIL sens C8: -0.8

What do the screens show for `c1ccc(-c2noc(-c3cccc4ccccc34)n2)nc1`?
FLuc stim CS: 0.2; PPC-1+TRAIL kill: -21.9; STAT3 inh: 10.7; FLuc inhib CS: 76.9*; HSP90 inh: 11.1; TRAIL sens C8: 52.6*

What do the screens show for `COc1cccc(/C=N/NC(=S)Nc2cccc(C(=O)O)c2)c1`?
FLuc stim CS: 0.5; PPC-1+TRAIL kill: 18.9; STAT3 inh: 27.7; FLuc inhib CS: 52.7*; HSP90 inh: 2.8; TRAIL sens C8: 24.4

Results for COc1ccc(-c2csc(NC(C)=O)n2)cc1OC ?
FLuc stim CS: 0.9; PPC-1+TRAIL kill: 15.3; STAT3 inh: 1.7; FLuc inhib CS: 11.2; HSP90 inh: 3.5; TRAIL sens C8: -9.5

Results for CCN(CC)CCN1C(=O)C(=O)/C(=C(/O)c2cccc(OC)c2)C1c1ccccn1 (configuration not stated) ?
FLuc stim CS: 1; PPC-1+TRAIL kill: -15.3; STAT3 inh: 4.5; FLuc inhib CS: -4.8; HSP90 inh: 2.4; TRAIL sens C8: 2.1

Screens: PubChem, several laboratories
